Data taken from ChEMBL document CHEMBL3868602, “Novel synthetic chalcones induce apoptosis in the A549 non-small cell lung cancer cells harboring a KRAS mutation” (Bioorg Med Chem Lett, 2016).
The source made the active and inactive calls. The calls are words filed in the database; no cut-off is given here.

Tests used:
[1] = test system: A549; test: (§1) Cytotoxicity against human A549 cells harboring KRAS mutant assessed as increase in apoptotic cells after 72 hrs by crystal violet staining based assay; assay type: functional, cell-based
Method in brief: (§2)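 Cells exposed 72 h to compound or DMSO vehicle, either at 1 and 10 μM or over 0.033–10 μM dose series. Surviving cells then stained with crystal violet and absorbance read at 562 nm. Effect expressed as % dead/apoptotic cells relative to DMSO, average of triplicates; dose curves n=6, run twice, mean ± SD, giving EC50.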

[2] = Cytotoxicity against human A549 cells harboring KRAS mutant assessed as apoptotic cells at 10 uM after 72 hrs by crystal violet staining based assay; assay type: functional; method in brief: as §2
[3] = as §1; assay type: functional, cell-based; details: A549, 72 h; method in brief: as §2
[4] = test system: A549; test: Cytotoxicity against human A549 cells harboring KRAS mutant assessed as increase in apoptotic cells at 1 uM after 72 hrs by crystal violet staining based assay; assay type: functional, cell-based; method in brief: as §2
[5] = Effect on cell cycle in NHBE cells at 1 uM after 24 hrs by propidium iodide staining based flow cytometry; details: human
Method in brief: (§3)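 Serum-starved 24 h to block in G1/G0, then returned to FBS-containing medium with test agent at 1 μM for a further 24 h. 0.5 × 10^6 treated cells stained with propidium iodide and analysed by flow cytometry, gating G1, S, G2/M plus apoptotic and necrotic populations. n=4–5 repeats.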

[6] = test system: A549; test: Induction of apoptosis in human A549 cells harboring KRAS mutant assessed as blockage of G2/M transition phase at 1 uM after 24 hrs by propidium iodide staining based flow cytometry; assay type: functional, cell-based; method in brief: as §3
[7] = Cytotoxicity against human PC3 cells assessed as cell death at 1 uM after 72 hrs by crystal violet staining based assay; assay type: functional, PC-3
Method in brief: (§4)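 Cells treated with compound or DMSO vehicle for 72 h at 0.033–10 uM, then stained with crystal violet; absorbance at 562 nm taken as live cell number. Cell death read at 1 uM relative to DMSO controls. n=6, performed twice; mean ± SD.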

[8] = Cytotoxicity against mouse Panc02 cells assessed as cell death at 1 uM after 72 hrs by crystal violet staining based assay; assay type: functional; method in brief: as §4
[9] = Cytotoxicity against NHBE cells assessed as decrease in cell viability at 0.01 to 10 uM after 72 hrs by crystal violet staining based assay; assay type: toxicity; details: human; method in brief: as §2
[10] = Cytotoxicity against human A549 cells harboring KRAS mutant assessed as cell death at 1 uM after 72 hrs by crystal violet staining based assay; assay type: functional; method in brief: as §4
[11] = Therapeutic index, ratio of EC50 for NHBE cells to EC50 for human A549 cells harboring KRAS mutant; assay type: cell-based; details: NHBE cells versus A549 cells harboring KRAS mutant, read-out: Ratio EC50
Method in brief: (§5)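 Ratio computed from EC50 values obtained by 72 h crystal violet survival assays (absorbance 562 nm) in each cell line, divided by the A549 EC50.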

[12] = test system: A549; test: Suppression of cyclin A2 level in human A549 cells harboring KRAS mutant at 1 uM after 8 to 48 hrs by Western blot analysis; assay type: functional, cell-based
Method in brief: (§6)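 A549 cells given serum-containing medium with DMSO or 1 μM compound for 8, 24 or 48 h. Lysates immunoblotted for cyclin A2, cyclin B1, phospho-Rb, total Rb and phospho-STMN1. Two independent experiments.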

[13] = target: T1, Stathmin (Homo sapiens) (UniProt P16949); test: Increase in STMN1 phosphorylation in human A549 cells harboring KRAS mutant at 1 uM after 8 hrs by Western blot analysis; assay type: cell-based; method in brief: as §6
T1 sequence (whole entry): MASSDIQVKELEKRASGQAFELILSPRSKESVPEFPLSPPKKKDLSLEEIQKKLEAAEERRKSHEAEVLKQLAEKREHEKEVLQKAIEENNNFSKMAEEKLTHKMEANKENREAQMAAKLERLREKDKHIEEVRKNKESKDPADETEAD

[14] = Cytotoxicity against human HPAC CRL2119 cells assessed as cell death at 1 uM after 72 hrs by crystal violet staining based assay; assay type: functional; method in brief: as §4
[15] = target: T2, Retinoblastoma-associated protein (Homo sapiens) (UniProt P06400); test: Inhibition of phosphorylated retinoblastoma protein level in human A549 cells harboring KRAS mutant at 1 uM after 8 to 48 hrs by Western blot analysis; assay type: cell-based; method in brief: as §6
T2 sequence (whole entry): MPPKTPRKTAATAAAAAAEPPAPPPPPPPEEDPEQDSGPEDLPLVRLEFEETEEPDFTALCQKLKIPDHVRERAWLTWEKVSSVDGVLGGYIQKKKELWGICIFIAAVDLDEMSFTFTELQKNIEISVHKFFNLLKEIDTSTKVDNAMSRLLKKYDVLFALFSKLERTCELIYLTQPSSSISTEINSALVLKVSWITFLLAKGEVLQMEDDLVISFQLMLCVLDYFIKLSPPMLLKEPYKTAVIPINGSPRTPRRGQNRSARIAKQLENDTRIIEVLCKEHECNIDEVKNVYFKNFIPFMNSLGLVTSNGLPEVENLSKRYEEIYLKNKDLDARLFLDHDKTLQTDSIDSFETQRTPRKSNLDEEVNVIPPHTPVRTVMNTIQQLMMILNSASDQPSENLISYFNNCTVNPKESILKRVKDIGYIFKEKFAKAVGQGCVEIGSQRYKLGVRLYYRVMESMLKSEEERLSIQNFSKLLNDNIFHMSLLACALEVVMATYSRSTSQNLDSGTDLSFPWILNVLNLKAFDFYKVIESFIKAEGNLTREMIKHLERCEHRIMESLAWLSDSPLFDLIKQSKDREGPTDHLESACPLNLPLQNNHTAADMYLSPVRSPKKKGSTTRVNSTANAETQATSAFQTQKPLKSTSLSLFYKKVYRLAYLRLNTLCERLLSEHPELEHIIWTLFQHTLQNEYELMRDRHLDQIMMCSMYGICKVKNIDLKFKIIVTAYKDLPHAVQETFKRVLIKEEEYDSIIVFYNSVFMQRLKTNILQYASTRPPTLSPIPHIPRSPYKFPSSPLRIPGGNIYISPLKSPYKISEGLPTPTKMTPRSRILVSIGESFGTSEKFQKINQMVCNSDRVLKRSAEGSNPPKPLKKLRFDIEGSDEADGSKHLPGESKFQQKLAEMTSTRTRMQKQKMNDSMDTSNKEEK

[16] = Cell cycle arrest in human PC3 cells assessed as blockage of G1 phase at 1 uM after 24 hrs by propidium iodide staining based flow cytometry; assay type: functional; details: PC-3; method in brief: as §3
[17] = Cell cycle arrest in human PC3 cells assessed as inhibition of S phase at 1 uM after 24 hrs by propidium iodide staining based flow cytometry; assay type: functional; details: PC-3; method in brief: as §3
[18] = test system: A549; test: Ratio of EC50 for human HPAC CRL2119 cells to EC50 for human A549 cells harboring KRAS mutant; assay type: functional; method in brief: as §5
[19] = test system: PC-3; test: Induction of apoptosis in human PC3 cells after 72 hrs by crystal violet staining based assay; assay type: functional, cell-based; method in brief: as §2
[20] = test system: A549; test: Ratio of EC50 for human PC3 cells to EC50 for human A549 cells harboring KRAS mutant; assay type: functional; method in brief: as §5
[21] = test system: A549; test: Ratio of EC50 for mouse Panc02 cells to EC50 for human A549 cells harboring KRAS mutant; assay type: functional; method in brief: as §5
[22] = test system: HPAC; test: Induction of apoptosis in human HPAC CRL2119 cells after 72 hrs by crystal violet staining based assay; assay type: functional, cell-based; method in brief: as §2
[23] = test system: Panc02; test: Induction of apoptosis in mouse Panc02 cells after 72 hrs by crystal violet staining based assay; assay type: functional, cell-based; method in brief: as §2

Row | Structure (SMILES) | Activity [1] | EC50 [3] [µM] | Activity [4] | other results
1 | CC(=O)n1ccc2cc(/C=C3\CCc4ccc(F)cc4C3=O)ccc21 | Dose-dependent effect |  |  | Activity [2]: 28%
2 | Cn1ccc2cc(/C=C3\CCc4ccccc4C3=O)ccc21 | Dose-dependent effect | 0.47 | Active | 
3 | COc1ccc2c(c1)C(=O)/C(=C/c1ccc3[nH]ccc3c1)CC2 | Dose-dependent effect | 0.55 | Active | Activity [5]: Non-Toxic; Activity [6]: Active; Activity [7]: <40%; Activity [8]: <40%; Activity [9]: Non-Toxic; Activity [10]: 80%; selectivity ratio [11]: > 18; Activity [12]: Active; Activity [13]: Active; Activity [14]: <40%; inhibition [15]: Active
4 | Cn1ccc2ccc(/C=C3\CCc4ccccc4C3=O)cc21 | Dose-dependent effect | 0.47 | Active | 
5 | COc1cc2c(cc1OC)C(=O)/C(=C/c1ccc3c(ccn3C)c1)CC2 | Dose-dependent effect |  |  | 
6 | CCn1ccc2cc(/C=C3\CCc4ccccc4C3=O)ccc21 | Dose-dependent effect | 0.46 | Active | 
7 | CCn1ccc2cc(/C=C3\CCc4ccc(Br)cc4C3=O)ccc21 | Dose-dependent effect |  |  | 
8 | O=C1/C(=C/c2ccc3[nH]ccc3c2)CCc2ccccc21 | Dose-dependent effect | 1.13 | Active | 
9 | Cn1ccc2cc(/C=C3\CCc4ccc(Br)cc4C3=O)ccc21 | Dose-dependent effect |  |  | Activity [2]: 21%
10 | CCn1ccc2cc(/C=C3\CCc4cc(OC)c(OC)cc4C3=O)ccc21 | Dose-dependent effect |  |  | Activity [2]: 19%
11 | Cn1ccc2ccc(/C=C3\CCc4ccc(Br)cc4C3=O)cc21 | Dose-dependent effect |  |  | Activity [2]: 26%
12 | COc1ccc2c(c1)C(=O)/C(=C/c1ccc3c(ccn3C)c1)CC2 | Dose-dependent effect | 3 | Active | 
13 | COc1cc(/C=C2\CCc3ccc(F)cc3C2=O)cc(OC)c1OC |  |  |  | Activity [16]: Active; inhibition [17]: Active
14 | CC(C)(C)OC(=O)n1ccc2cc(/C=C3\CCc4ccccc4C3=O)ccc21 | Dose-dependent effect |  |  | 
15 | COc1cc2c(cc1OC)C(=O)/C(=C/c1ccc3ccn(C)c3c1)CC2 | Dose-dependent effect | 10 | Active | 
16 | CCn1ccc2cc(/C=C3\CCc4ccc(F)cc4C3=O)ccc21 | Dose-dependent effect | 0.11 | Active | Ratio EC50 [18]: 2.8; Activity [19]: Dose-dependent effect; EC50 ([19]; PC-3, 72 h): 0.45 µM; Ratio EC50 [20]: >4; Ratio EC50 [21]: >4; Activity [22]: Dose-dependent effect; EC50 [22]: 0.31 µM; Activity [23]: Dose-dependent effect; EC50 ([23]; Panc02, 72 h): 0.59 µM
17 | COc1ccc2c(c1)C(=O)/C(=C/c1ccc3ccn(C)c3c1)CC2 | Dose-dependent effect | 5.8 | Active | 
18 | O=C1/C(=C/c2ccc3c(ccn3Cc3ccccc3)c2)CCc2ccc(F)cc21 | Dose-dependent effect |  |  | 
19 | Cn1ccc2cc(/C=C3\CCc4ccc(F)cc4C3=O)ccc21 | Dose-dependent effect | 0.2 | Active | 
20 | CCn1ccc2cc(/C=C3\CCc4ccc(OC)cc4C3=O)ccc21 | Dose-dependent effect | 3 | Active | 
21 | O=C1/C(=C/c2ccc3[nH]ccc3c2)CCc2ccc(Br)cc21 | Dose-dependent effect |  |  | Activity [2]: 16%
22 | O=C1/C(=C/c2ccc3[nH]ccc3c2)CCc2ccc(F)cc21 | Dose-dependent effect | 0.27 | Active | 
23 | CC(C)(C)OC(=O)n1ccc2cc(/C=C3\CCc4ccc(F)cc4C3=O)ccc21 | Dose-dependent effect |  |  | 
